Bioassay records deposited in PubChem by several laboratories.
MrgX1 antagonist = blocks BAM8-22 activation of human MrgX1 receptor; B-score at 10 µM; 310,000 compounds, 1.3% hits; Q96LB2; MRGX1-HEK293 calcium flux, Fluo-4, BAM8-22 antagonism; stronger effect = lower value;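 active = calcium-response B-score plate-corrected more than 3 library SD below zero, starting fluorescence within 5 deviations, no agonist response on first addition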;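 note: peak minus trough fluorescence over baseline after final BAM8-22 challenge near maximal dose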
RGS4 pot = RGS4 potentiation or activation; HEK293 M3R/inducible RGS4, carbachol calcium flux Fluo4; stronger effect = lower value; B-score at 10 µM; 310,000 compounds, 0.92% hits; AID 463111;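 active = B-score of the integrated calcium signal more than 4 SD below the library mean, with starting fluorescence not abnormally high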;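 note: negative B-score means reduced calcium response which marks RGS4 activation or potentiation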
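Assay system: Inducible-RGS4 HEK293 cells carrying M3 receptor | Schedule: Compound preincubation 20 min at room temperature before agonist | Signal: Kinetic calcium fluorescence imaging with Fluo4-AM dye, 2 µM | Read-out basis: B score from integrated fluorescence ratio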
MrgX1 agonist = activates human MrgX1 receptor signaling. Q96LB2. MrgX1-HEK293 cells, Fluo-4 calcium fluorescence, agonist mode; stronger effect = higher value. B-score at 10 µM. 310,000 compounds, 0.44% hits. AID 588627;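 active = calcium response B-score plate-corrected fluorescence ratio at least 3 library SD, with starting fluorescence B-score inside 5 SD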
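Test system: HEK293 cells stably expressing human MrgX1 receptor; amount: 15,000 cells per well; doses: compound delivered in addition one of three; times: overnight plating before 1 h dye loading; detection: Fluo-4 NW calcium-flux fluorescence, kinetic read; read-out basis: B-scored fluorescence response ratio; controls: positive and negative controls per plate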
RGS4 inh = inhibitors of human RGS4 | P49798 | HEK293 M3R/RGS4 inducible, Fluo-4 calcium flux; stronger effect = higher value; triggered by carbachol at its EC20 | B-score at 10 µM | 310,000 compounds, 0.45% hits;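 active = B-score, a plate-corrected calcium signal, over three deviations above library mean, with baseline fluorescence within five deviations of library mean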;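 note: RGS4 expression induced by doxycycline in cells with stable M3 receptor; B-score is computed from the integrated fluorescence ratio over baseline after carbachol; higher B-score means a larger calcium signal and so more RGS4 inhibition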
MrgX1 PAM = allosterically activates human MrgX1 receptor signaling | Q96LB2 | MrgX1-HEK293, Fluo-4 calcium flux, FDSS; stronger effect = higher value | B-score at 10 µM | 310,000 compounds, 0.63% hits;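 active = plate-corrected calcium response at least 3 library SD above typical, normal starting fluorescence, not activating the receptor alone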;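 note: compound read alongside a low EC10 to EC30 dose of BAM8-22 agonist; peak minus trough fluorescence over baseline measured at the second addition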
KCC2 mod = KCC2 (human) Cl- transport modulation; KCC2 cells, thallium flux FluoZin-2 fluorescence; B-score of Tl+ flux slope (higher = more flux/activation; lower = inhibition) at 10 µM; 190,000 compounds, 2.2% hits; AID 1456;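 active = thallium flux slope and its plate-corrected score both differing from the plate sample mean at a set confidence after two filtering rounds, in either direction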;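 note: slope of fluorescence scaled to starting intensity during 10 to 20 s after thallium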
Target sequence (Q9H2X9 whole entry, looked up): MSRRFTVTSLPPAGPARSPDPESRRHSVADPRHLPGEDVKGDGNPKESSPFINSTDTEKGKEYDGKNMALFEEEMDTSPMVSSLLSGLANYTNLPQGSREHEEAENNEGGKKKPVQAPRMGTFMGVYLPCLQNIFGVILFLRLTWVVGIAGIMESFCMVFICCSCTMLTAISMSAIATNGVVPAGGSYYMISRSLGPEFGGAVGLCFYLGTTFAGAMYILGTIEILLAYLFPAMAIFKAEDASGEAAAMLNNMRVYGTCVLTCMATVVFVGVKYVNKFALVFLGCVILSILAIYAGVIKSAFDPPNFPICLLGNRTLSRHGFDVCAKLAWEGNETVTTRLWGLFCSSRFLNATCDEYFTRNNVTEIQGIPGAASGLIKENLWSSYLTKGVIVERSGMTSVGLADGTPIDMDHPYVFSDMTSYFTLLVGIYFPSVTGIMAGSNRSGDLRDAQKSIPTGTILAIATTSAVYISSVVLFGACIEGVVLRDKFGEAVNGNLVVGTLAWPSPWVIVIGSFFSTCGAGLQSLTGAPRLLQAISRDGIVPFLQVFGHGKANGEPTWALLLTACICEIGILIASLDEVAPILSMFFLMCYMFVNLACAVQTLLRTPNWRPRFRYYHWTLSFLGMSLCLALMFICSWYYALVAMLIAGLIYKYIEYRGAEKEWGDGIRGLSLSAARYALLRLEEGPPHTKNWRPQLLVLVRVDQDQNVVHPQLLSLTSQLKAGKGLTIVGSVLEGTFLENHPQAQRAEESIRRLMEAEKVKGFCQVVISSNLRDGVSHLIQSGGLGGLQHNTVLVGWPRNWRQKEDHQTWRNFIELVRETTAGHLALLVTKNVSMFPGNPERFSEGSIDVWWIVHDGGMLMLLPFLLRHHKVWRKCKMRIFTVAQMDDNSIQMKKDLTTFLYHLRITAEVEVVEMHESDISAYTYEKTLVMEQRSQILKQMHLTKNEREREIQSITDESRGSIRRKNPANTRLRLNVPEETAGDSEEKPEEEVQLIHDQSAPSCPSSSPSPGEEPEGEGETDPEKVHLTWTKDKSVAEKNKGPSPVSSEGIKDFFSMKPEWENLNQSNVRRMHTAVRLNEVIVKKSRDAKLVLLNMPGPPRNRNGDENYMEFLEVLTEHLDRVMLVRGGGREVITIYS
KCC2 secondary = KCC2 (human) modulation, secondary assay; HEK293-KCC2, thallium flux, FluoZin2 fluorescence; stronger effect = higher value; shares compounds with KCC2 mod; AID 1713; 3,700 compounds, 15% hits; normalised thallium flux (F/F0 slope) at 10 µM;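 active = thallium flux slope above the same plate's solvent-only control mean plus 3 SD; inconclusive = the two replicate wells disagree; inactive = no significant difference from solvent-only control wells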
KCC2 bumet counter = bumetanide-insensitive thallium flux in KCC2 cells with ouabain, counter-screen; AID 1714; shares compounds with KCC2 mod; HEK293-KCC2 + bumetanide/ouabain, thallium flux FluoZin2; stronger effect = higher value; 3,700 compounds, 49% hits; normalized thallium flux at 10 µM;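 active = thallium entry rate above the same plate's blocked-transporter control wells by more than 3 SD; inconclusive = the two repeat wells disagree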;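 note: raw slope of fluorescence over initial fluorescence between 10 and 20 s after thallium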
KCC2 sec2 = KCC2 (human) modulation, second secondary assay | shares compounds with KCC2 mod | HEK293-KCC2, thallium flux FluoZin2 fluorescence; actives lie on both sides; F/F0 rise rate, 10–20 s post-thallium | normalized thallium flux at 10 µM | 3,700 compounds, 23% hits;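 active = thallium flux slope more than 3 SD above or below the plate's solvent-only control mean, mostly below; inconclusive = the two repeat wells disagreed; inactive = no significant shift from solvent-only controls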;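 note: raw slope with 0.1% DMSO as baseline and bumetanide as block control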
HEK293 Tl flux = acts in parental HEK cells, KCC2 counter-screen. 3,700 compounds, 46% hits. thallium flux rate (normalised fluorescence) at 10 µM. AID 1716. shares compounds with KCC2 mod. HEK293 parental cells, thallium flux FluoZin2, ouabain; baseline-ratio fluorescence slope, 10–20 s after thallium;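 active = thallium flux rate significantly above the same plate's solvent-only control wells, beyond their mean plus 3 SD; inconclusive = the two replicate wells gave conflicting results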
KCC2 ouabain = confirmation of human KCC2 modulators with ouabain | shares compounds with KCC2 mod | HEK293-KCC2, thallium flux FluoZin2 fluorescence; bidirectional: low = inhibitor, high = activator | raw Tl+ flux slope (below DMSO = inhibition, above = activation) at 10 µM | 3,700 compounds, 48% hits | AID 1717;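 active = thallium flux slope beyond 3 SD from same-plate DMSO control mean in most replicates, usually higher, sometimes lower; inconclusive = repeat tests gave conflicting results; inactive = no significant difference from controls in most replicates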;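 note: slope of initial-normalized fluorescence between seconds 10 and 20 after thallium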
HEK293 Tl flux2 = acts in parental HEK cells, second KCC2 counter-screen; shares compounds with KCC2 mod; HEK293 parental, thallium flux FluoZin-2 fluorescence slope; thallium flux slope at 10 µM; 3,700 compounds, 33% hits; AID 1718;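 active = thallium flux slope above the same plate's solvent-control mean plus 3 SD in both duplicate wells; inconclusive = duplicate wells that disagreed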;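 note: run without ouabain in cells lacking the KCC2 cotransporter; slope of fluorescence scaled to its starting value between 10 and 20 s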
Numbers without * were called inactive; i = inactive; ? = inconclusive; . = no result given. Shown are actives, neighbours in structure and some others; about 4.7% of the full set was active somewhere.

SMILES | MrgX1 antagonist | RGS4 pot | MrgX1 agonist | RGS4 inh | MrgX1 PAM | KCC2 mod | KCC2 secondary | KCC2 bumet counter | KCC2 sec2 | HEK293 Tl flux | KCC2 ouabain | HEK293 Tl flux2
Cc1cccc(OCC(=O)NC(=S)NNC(=O)c2ccncc2)c1 | i | i | i | i | i | . | . | . | . | . | . | .
COc1cc(/C=N/NC(=O)CN(Cc2ccccc2)S(=O)(=O)c2ccc3c(c2)OCCO3)ccc1O | i | i | i | i | i | -4.4* | 0.0084 | 0.007 | ? | 0.0063 | 0.014* | 0.01
O=C(Nc1ccc2[nH]c(=S)sc2c1)Nc1ccccc1F | i | i | i | i | i | 23* | 0.0062 | 0.034* | ? | 0.019* | 0.033* | 0.021*
NC(=S)Nc1ccc(S(=O)(=O)c2ccc(NC(N)=S)cc2)cc1 | i | i | i | i | i | . | . | . | . | . | . | .
CC(C(=O)NCCN1C(=O)S/C(=C\c2cccs2)C1=O)N1C(=O)c2ccccc2C1=O (configuration not stated) | i | i | i | i | i | -1.6 | . | . | . | . | . | .
O=C(c1ccc2ccccc2c1)N1CCN(c2ccccn2)CC1 | i | i | i | i | i | . | . | . | . | . | . | .
Cc1ccc(-c2ccc(/C=N/NC(=O)c3ccccc3O)o2)cc1 | i | i | i | i | i | 61* | 0.02* | 0.079* | 0.037 | 0.041* | 0.057* | 0.015*
COc1ccc2[nH]c(C(=O)N3CCC(Cc4ccccc4)CC3)cc2c1 | i | i | i | i | i | . | . | . | . | . | . | .
Cc1cc2cc(CNC(=O)c3ccc(C)c([N+](=O)[O-])c3)ccc2[nH]1 | i | i | i | i | i | -4.2* | 0.0087 | 0.0063 | 0.029 | 0.0076 | ? | 0.01
CCOC(=O)N1CCN(C(=O)c2ccc3c(=O)n(-c4ccc(OC)cc4)c(=S)[nH]c3c2)CC1 | i | i | i | i | i | -3.6* | 0.015 | 0.0038 | 0.032 | ? | 0.017 | 0.011
Cc1ccc(CN(c2ccc(C(=O)Nc3ccc4c(c3)OCO4)cc2)S(C)(=O)=O)cc1 | i | i | i | i | i | 4.7* | 0.0076 | ? | 0.028 | 0.008 | 0.019 | 0.012
O=C(COc1ccccc1/C=C1\SC(=O)NC1=O)Nc1ccc(F)cc1 | i | i | i | i | i | -3.1* | 0.0075 | 0.0068 | 0.032 | 0.0036 | 0.013* | 0.011
O=C(OC1CCc2ccccc2C1=O)c1ccccc1O (configuration not stated) | i | . | i | . | i | -3.8* | 0.0087 | ? | 0.027* | 0.0075 | 0.013* | 0.011
O=C(CSc1nc2ccccc2[nH]1)Nc1ccccc1F | i | i | i | i | i | -4.7* | 0.0072 | 0.0039 | 0.032 | 0.0074 | 0.019 | 0.01
CS(=O)(=O)c1ccccc1C(=O)Nc1nc2ccccc2[nH]1 | i | i | i | i | i | -0.0072 | . | . | . | . | . | .
CCOC(=O)/C(C(N)=NCC(C)C)=C(/O)c1ccccc1 | i | i | i | i | i | 0.24 | . | . | . | . | . | .
Cc1cc(C(=O)CSc2ccc(F)cc2)cc(C)c1OC(=S)N(C)C | i | i | i | i | i | -0.82 | . | . | . | . | . | .
CCOC(=O)c1sc(NC(=S)NC(=O)c2ccccc2)nc1C | i | i | i | i | i | 54* | 0.0055 | 0.089* | 0.071* | 0.063* | 0.081* | 0.055*
CCCc1nnc(NC(=O)CCC(=O)N2CCC(Cc3ccccc3)CC2)s1 | i | i | i | i | i | . | . | . | . | . | . | .
CC1CCCC(NC(=O)CCn2c(=S)oc3ccccc32)C1C (configuration not stated) | i | i | i | i | i | -0.84 | 0.0085 | 0.0068 | 0.032 | 0.0074 | 0.022 | ?
O=C(NC(=S)NCc1ccc2c(c1)OCO2)c1ccccc1 | i | i | i | i | i | 12* | 0.0091 | 0.019* | 0.027 | 0.009* | ? | ?
Cc1ccc2oc(C(=O)N3CCN(Cc4nccn4C)CC3)c(C)c2c1 | i | i | i | i | i | . | . | . | . | . | . | .
CC(=O)OCC1OC(c2ccccc2)C(OC(C)=O)C(OC(C)=O)C1OC(C)=O (configuration not stated) | i | i | i | i | i | 4.3* | 0.0064 | 0.005 | ? | 0.0071 | 0.018 | 0.01
Cc1cc(C(=O)C(C)OC(=O)c2cnccn2)c(C)n1-c1ccccc1 (configuration not stated) | i | i | i | i | i | . | . | . | . | . | . | .
CCCCNC(=O)c1sc(=S)n2c1[nH]c(=O)c1ccc(C(=O)NCCc3ccc(OC)c(OC)c3)cc12 | i | i | i | i | i | . | . | . | . | . | . | .
CC(C)(C)c1nnc(NS(=O)(=O)c2ccc([N+](=O)[O-])cc2)s1 | i | i | i | i | i | . | . | . | . | . | . | .
CCCN(CC1CCCO1)C(=O)CCc1nnc(CCc2ccc(OC)cc2)o1 (configuration not stated) | i | i | i | i | i | . | . | . | . | . | . | .
CCc1cc2cccc(C)c2nc1SCC(=O)N1CCN(C(=O)c2ccco2)CC1 | i | i | i | i | i | -3.2* | 0.016 | 0.0043 | 0.021* | 0.0047* | 0.013* | 0.0072*
CC(C)C(CCNC(=O)CC(Cc1ccccc1)c1ccco1)c1ccco1 (configuration not stated) | i | i | i | i | i | -4.5* | ? | 0.005 | ? | ? | 0.016* | 0.0095
O=C(N/N=C/c1ccc2c(c1)OCO2)C(O)c1ccccc1 (configuration not stated) | i | i | i | i | i | 4.7* | 0.0079 | 0.0068 | 0.03 | 0.0066 | 0.02 | 0.0099
